Assay results taken from PMC4059252 (Journal of Medicinal Chemistry, 2014).

Experiment: Metal cation competition
Assay type: physicochemical
Procedure, shortened: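 200 μM ligand (1 mL) was labelled with 30–50 μCi neutralised 89Zr for 1 h at room temperature, and complete labelling was confirmed by radio-TLC. 200 μL aliquots were mixed with 200 μL 1 mM metal salt (e.g. CoCl2) at pH 7.4 and incubated at 37 °C with agitation. Radio-TLC at 1 h, 1, 5, 7 d gave % intact complex. Mean and SD from two experiment sets.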

^89Zr^4+ released (after 7 days of incubation with FeCl3): > 50%
^89Zr^4+ released (in the presence of Ga^3+): ~9%
SMILES: CC(=O)N(O)CCCCCNC(=O)CCC(=O)N(O)CCCCCNC(=O)CCC(=O)N(O)CCCCCN [DFO, desferrioxamine B]
